Reference: ChEMBL document CHEMBL3808334, “Synthesis and in vitro evaluation of novel triazine analogues as anticancer agents and their interaction studies with bovine serum albumin” (Eur J Med Chem, 2016)

Legend:
[1] = test system: U-251; test: Growth inhibition of human U251 cells assessed as cell growth at 10^-8 M incubated for 48 hrs by sulforhodamine B assay; assay type: functional; settings: U-251, 48 h, read-out: Activity
[2] = test system: EKVX; test: Growth inhibition of human EKVX cells assessed as cell growth at 10^-6 M incubated for 48 hrs by sulforhodamine B assay; assay type: functional; settings: read-out: Activity
In short: (§1)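 Cells seeded at 5,000–40,000/well according to doubling time and preincubated 24 h at 37 °C, 5% CO2. Time-zero plates were TCA-fixed. DMSO concentrate was diluted in medium with 50 µg/ml gentamicin to give five concentrations (10-fold or ½ log steps), then exposed 48 h. Cells were TCA-fixed, stained with 0.4% SRB and read at 515 nm. Percent growth was taken against time-zero and control; GI50, TGI and LC50 derived.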

[3] = Growth inhibition of human HCT15 cells assessed as cell growth at 10 uM incubated for 48 hrs by sulforhodamine B assay; assay type: functional; settings: HCT-15, 48 h, read-out: Activity
In short: (§2)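 Primary screen at one dose (10 µM) across 60 human cancer cell lines. Readout was growth percent relative to untreated control and time-zero.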

[4] = test system: CCRF-CEM; test: Growth inhibition of human CCRF-CEM cells assessed as cell growth at 10^-5 M incubated for 48 hrs by sulforhodamine B assay; assay type: functional; settings: read-out: Activity
In short: (§3)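 Leukemia line in the five-dose format: five concentrations from 10-fold or ½-log serial dilutions. Plated at 5,000–40,000 cells per well, preincubated 24 h, then compound added for 48 h at 37 °C, 5% CO₂. Sulforhodamine B absorbance read at 515 nm. Growth is computed against time-zero (Tz) and control (C) readings; GI₅₀ is where [(Ti−Tz)/(C−Tz)]×100 = 50.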

[5] = test system: T47D; test: Growth inhibition of human T47D cells assessed as cell growth at 10^-8 M incubated for 48 hrs by sulforhodamine B assay; assay type: functional; settings: read-out: Activity
[6] = Growth inhibition of human HCT116 cells assessed as cell growth at 10 uM incubated for 48 hrs by sulforhodamine B assay; assay type: functional; settings: HCT-116, 48 h, read-out: Activity; in short: as §2
[7] = test system: M14; test: Growth inhibition of human M14 cells assessed as cell growth at 10^-6 M incubated for 48 hrs by sulforhodamine B assay; assay type: functional; settings: M14, 48 h, read-out: Activity
[8] = Growth inhibition of human HCT15 cells assessed as cell growth at 10^-5 M incubated for 48 hrs by sulforhodamine B assay; assay type: functional; settings: HCT-15, 48 h, read-out: Activity; in short: as §1
[9] = test system: M14; test: Growth inhibition of human M14 cells assessed as cell growth at 10 uM incubated for 48 hrs by sulforhodamine B assay; assay type: functional; settings: M14, 48 h, read-out: Activity
[10] = Growth inhibition of human Caki1 cells incubated for 48 hrs by sulforhodamine B assay; assay type: functional; settings: CAKI-1, 48 h; for CC50: read-out: pLC50 (the source's name) (converted); in short: as §1
[11] = Growth inhibition of human OVCAR5 cells assessed as cell growth at 10^-8 M incubated for 48 hrs by sulforhodamine B assay; assay type: functional; settings: OVCAR-5, 48 h, read-out: Activity
[12] = test system: NCI-H23; test: Growth inhibition of human NCI-H23 cells assessed as cell growth at 10^-8 M incubated for 48 hrs by sulforhodamine B assay; assay type: functional; settings: NCI-H23, 48 h, read-out: Activity
[13] = target: Albumin (Bos taurus, UniProt P02769); test: Binding affinity to bovine serum albumin assessed as binding constant in emission spectra by Benesie-Hildebrand plot analysis; assay type: ADME; settings: cattle, isolated protein
Chain of Albumin (P02769 whole entry): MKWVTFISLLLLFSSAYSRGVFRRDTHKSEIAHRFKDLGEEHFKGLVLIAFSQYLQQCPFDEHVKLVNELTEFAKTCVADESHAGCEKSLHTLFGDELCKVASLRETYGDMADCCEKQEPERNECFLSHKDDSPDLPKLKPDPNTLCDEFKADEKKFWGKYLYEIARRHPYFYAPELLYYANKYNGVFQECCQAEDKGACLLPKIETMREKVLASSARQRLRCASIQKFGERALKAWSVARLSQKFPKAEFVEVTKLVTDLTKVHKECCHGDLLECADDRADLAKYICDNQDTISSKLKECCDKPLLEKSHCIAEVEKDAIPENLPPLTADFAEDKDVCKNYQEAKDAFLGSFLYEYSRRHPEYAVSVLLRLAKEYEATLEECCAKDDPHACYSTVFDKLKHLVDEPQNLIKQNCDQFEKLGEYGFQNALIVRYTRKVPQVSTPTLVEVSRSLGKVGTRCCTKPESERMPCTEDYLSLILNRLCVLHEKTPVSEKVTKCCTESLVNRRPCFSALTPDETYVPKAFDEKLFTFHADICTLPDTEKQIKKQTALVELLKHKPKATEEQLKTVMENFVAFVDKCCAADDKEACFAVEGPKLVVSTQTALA
In short: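 BSA, 10 µM, in 0.1 M phosphate buffer pH 7.4, titrated with compound (0–20 µM per the figure; diluted from 10⁻³ mol L⁻¹ DMSO stocks). Run at 300 K in a 1 cm quartz cell. UV spectra taken 200–800 nm after 5 min equilibration; fluorescence excited at 280 nm, emission 351 nm, slit 10 nm. K is the intercept/slope ratio of a linear fit of 1/(A₀−A) or 1/(F₀−F) vs 1/[compound].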

[14] = Growth inhibition of human HL-60(TB) cells assessed as cell growth at 10^-8 M incubated for 48 hrs by sulforhodamine B assay; assay type: functional; settings: HL-60, 48 h, read-out: Activity
In short: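 Cells plated at 5,000–40,000/well according to doubling time and preincubated 24 h at 37 °C, 5% CO₂, with time-zero plates TCA-fixed. Drugs were kept as DMSO concentrates at 400× the top concentration and diluted in medium with 50 µg/ml gentamicin. Five 10-fold or ½-log dilutions were run for 48 h, followed by SRB staining and A515. Percent growth = (Ti−Tz)/(C−Tz)×100, or (Ti−Tz)/Tz×100 when Ti<Tz.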

[15] = Growth inhibition of human SF295 cells assessed as cell growth at 10 uM incubated for 48 hrs by sulforhodamine B assay; assay type: functional; settings: SF-295, 48 h, read-out: Activity
[16] = Growth inhibition of human HCC2998 cells assessed as cell growth at 10^-5 M incubated for 48 hrs by sulforhodamine B assay; assay type: functional; settings: HCC 2998, 48 h, read-out: Activity; in short: as §1
[17] = test system: NCI-H522; test: Growth inhibition of human NCI-H522 cells incubated for 48 hrs by sulforhodamine B assay; assay type: functional; settings: NCI-H522, 48 h
In short: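 Cells were plated at 5,000–40,000 per well according to doubling time and preincubated 24 h at 37 °C in 5% CO2; time-zero plates were then TCA-fixed. Five concentrations (10-fold or ½-log dilutions, DMSO stock) were incubated 48 h. Cells were TCA-fixed, stained with 0.4% SRB and read at 515 nm. GI50 was taken where [(Ti−Tz)/(C−Tz)]×100 = 50.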

[18] = test system: CCRF-CEM; test: Growth inhibition of human CCRF-CEM cells incubated for 48 hrs by sulforhodamine B assay; assay type: functional; in short: as §3
[19] = Growth inhibition of human OVCAR8 cells assessed as cell growth at 10^-5 M incubated for 48 hrs by sulforhodamine B assay; assay type: functional; settings: OVCAR-8, 48 h, read-out: Activity
[20] = test system: A549; test: Growth inhibition of human A549/ATCC cells assessed as cell growth at 10^-6 M incubated for 48 hrs by sulforhodamine B assay; assay type: functional; settings: A549, 48 h, read-out: Activity
In short: (§4)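 Five-dose assay: five concentrations from 10-fold or ½-log serial dilutions. Cells are plated at 5,000–40,000 per well according to doubling time, grown 24 h, then exposed 48 h at 37 °C, 5% CO₂. Fixed with cold 50% TCA (final addition) for 60 min at 4 °C and stained with 0.4% SRB in 1% acetic acid. Bound dye is solubilized in 10 mM Tris base and read at 515 nm. GI₅₀ is where [(Ti−Tz)/(C−Tz)]×100 = 50, with a time-zero plate as Tz.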

[21] = test system: ACHN; test: Growth inhibition of human ACHN cells assessed as cell growth at 10^-4 M incubated for 48 hrs by sulforhodamine B assay; assay type: functional; settings: read-out: Activity; in short: as §4
[22] = read-out: LC50 (the source's name)
[23] = read-out: pLC50 (the source's name) (converted)

Compound | growth at 0.01 µM [1] [%] | growth at 1 µM [2] [%] | growth at 10 µM [3] [%] | growth at 10 µM [4] [%] | growth at 0.01 µM [5] [%] | growth at 10 µM [6] [%] | growth at 1 µM [7] [%] | growth at 10 µM [8] [%] | growth at 10 µM [9] [%] | LC50 [10] [nM] | GI50 ([10]; read-out: GI50) [nM] | TGI ([10]; read-out: TGI) [nM] | GI50 ([10]; read-out: pGI50 (converted)) [nM] | CC50 [10] [nM] | TGI ([10]; read-out: pTGI (converted)) [nM] | growth at 0.01 µM [11] [%] | growth at 0.01 µM [12] [%] | K [13] | growth at 0.01 µM [14] [%] | growth at 10 µM [15] [%] | also measured
c1ccc(-c2nc(Nc3ccc(-c4nc5ccccc5[nH]4)cc3)nc(N3CCOCC3)n2)cc1 | 105 | 81 | -68.9 | -33 | 103 | -81.5 | 69 | -58 | -80.7 | 5060 | 1280 | 2540 | 1290 | 5010 | 2570 | 90 | 95 | 3.2 ×10⁴ /M | 73 | -76.4 | growth at 10 µM [16]: -62%; GI50 ([17]; read-out: GI50): 2100 nM; CC50 [17, 22]: 7330 nM; TGI ([17]; read-out: TGI): 3920 nM; GI50 ([17]; read-out: pGI50 (converted)): 2090 nM; CC50 [17, 23]: 7410 nM; TGI ([17]; read-out: pTGI (converted)): 3890 nM; GI50 ([18]; read-out: GI50): 544 nM; CC50 [18, 22]: > 100000 nM; TGI ([18]; read-out: TGI): 3120 nM; GI50 ([18]; read-out: pGI50 (converted)): 550 nM; CC50 [18, 23]: > 100000 nM; TGI ([18]; read-out: pTGI (converted)): 3090 nM; growth at 10 µM [19]: -78%; growth at 1 µM [20]: 96%; growth at 100 µM [21]: -70%
Clc1ccc(-c2nc(Nc3ccc(-c4nc5ccccc5[nH]4)cc3)nc(N3CCOCC3)n2)cc1 | 99 | 58 | -92.6 | -63 | 99 | -85.5 | 18 | -76 | -82.6 | 5230 | 1410 | 2720 | 1410 | 5250 | 2690 | 97 | 97 | 4.2 ×10⁷ /M | 97 | -94.4 | growth at 10 µM [16]: -57%; GI50 ([17]; read-out: GI50): 1500 nM; TGI ([17]; read-out: TGI): 3190 nM; GI50 ([17]; read-out: pGI50 (converted)): 1510 nM; TGI ([17]; read-out: pTGI (converted)): 3160 nM; GI50 ([18]; read-out: GI50): 259 nM; TGI ([18]; read-out: TGI): 687 nM; GI50 ([18]; read-out: pGI50 (converted)): 257 nM; TGI ([18]; read-out: pTGI (converted)): 692 nM; growth at 10 µM [19]: -79%; growth at 1 µM [20]: 40%; growth at 100 µM [21]: -30%
